Laboratory results reported in ChEMBL document CHEMBL2029264, “Indole-based fibrates as potential hypolipidemic and antiobesity agents” (J Med Chem, 2012).
Activity calls are given as the source filed them. The calls are words filed in the database; no cut-off is given here.

Assays:
Rattus norvegicus [1] = test: Antihyperlipidemic activity in Triton WR-1339-induced hyperlipidemic rat assessed as decrease in plasma phospholipid level at 100 mg/kg, po relative to control; format: functional; design: scale not given: the % may be the effect or the level left
Method in brief: (§1)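 Triton WR-1339 given to rats to induce hyperlipidemia; oral dosing. Plasma TC, PL, TG in mg/dL; PHLA as […]/h/mL plasma. Mean ± SD of six rats; Triton group compared with control, Triton plus dosed group compared with Triton group.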

Rattus norvegicus [2] = test: Antihyperlipidemic activity in HFD-induced hyperlipidemic Charles Foster rat assessed as increase in plasma HDL-apoprotein level at 100 mg/kg, po administered for 4 weeks relative to control; format: functional
Method in brief: (§2)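 After 4 weeks high-fat feeding plus 4 weeks daily dosing, overnight fast, retro-orbital blood into EDTA tubes. Serum split into VLDL, LDL and HDL by polyanionic precipitation; each fraction assayed for TC, PL, TG and apoprotein (mg/dL plasma). Pooled data from 6 rats/group, mean ± SD, dosed groups compared with high-fat group.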

Rattus norvegicus [3] = test: Antihyperlipidemic activity in Triton WR-1339-induced hyperlipidemic rat assessed as increase in PHLA enzyme level at 150 mg/kg, po; format: functional
Method in brief: (§3)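 Separate set of Triton WR-1339-induced hyperlipidemic rats, oral doses of 50, 100 and 150 mg/kg. Plasma TC, PL, TG in mg/dL; PHLA as […]/h/mL plasma. Mean ± SD of six rats versus Triton group.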

Rattus norvegicus [4] = test: Antihyperlipidemic activity in Triton WR-1339-induced hyperlipidemic rat assessed as decrease in plasma total cholesterol level at 150 mg/kg, po; format: functional; method in brief: as §3
Rattus norvegicus [5] = test: Toxicity in HFD-induced hyperlipidemic Charles Foster rat at 100 mg/kg/day, po administered for 4 weeks by macroscopic analysis; format: organism-based; design: route oral; details: in vivo, 672 h
Method in brief: (§4)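 Male Charles Foster rats (200−225 g) were fed a high-fat diet for 4 weeks, then dosed at 100 mg/kg/d alongside the same diet for 4 more weeks. Survival was monitored. After an overnight fast, blood was drawn and the animals were sacrificed. Macroscopic inspection and autopsy were then performed, with n = 6 per group.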

Rattus norvegicus [6] = test: Antihyperlipidemic activity in Triton WR-1339-induced hyperlipidemic rat assessed as increase in PHLA enzyme level at 50 mg/kg, po; format: functional; method in brief: as §3
Rattus norvegicus [7] = test: Toxicity in HFD-induced hyperlipidemic Charles Foster rat assessed as decrease in food intake at 100 mg/kg, po administered for 4 weeks; format: organism-based; design: dose 100 mg/kg, route oral; details: in vivo, 672 h
Method in brief: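 Adult male Charles Foster rats (200−225 g) were kept at 25−26 °C, 50−70% humidity, and a 12/12 h light/dark cycle. They were fed a high-fat diet for 4 weeks to induce hyperlipidemia, then given high-fat diet plus test agent at 100 mg/kg/d for another 4 weeks. Food intake was recorded over the experimental period, with n = 6 per group, and animals were sacrificed after 8 weeks.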

Rattus norvegicus [8] = test: Antihyperlipidemic activity in HFD-induced hyperlipidemic Charles Foster rat assessed as decrease in plasma VLDL-apoprotein level at 100 mg/kg, po administered for 4 weeks relative to control; format: functional; design: scale not given: the % may be the effect or the level left; method in brief: as §2
Rattus norvegicus [9] = test: Antihyperlipidemic activity in HFD-induced hyperlipidemic Charles Foster rat assessed as increase in [I125]-LDL catabolism in plasma membrane of liver at 100 mg/kg/day, po administered for 4 weeks; format: functional
Method in brief: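 Rats on 8 weeks total of high-fat diet, dosed daily for the last 4 weeks, then sacrificed. Human serum LDL radiolabeled with I125; specific binding to liver plasma membrane preparation measured as receptor-mediated LDL catabolism. Mean ± SD, n = 6.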

Rattus norvegicus [10] = test: Toxicity in HFD-induced hyperlipidemic Charles Foster rat at 100 mg/kg/day, po administered for 4 weeks by autopsy analysis; format: organism-based; design: route oral; details: in vivo, 672 h; method in brief: as §4
Rattus norvegicus [11] = test: Antihyperlipidemic activity in Triton WR-1339-induced hyperlipidemic rat assessed as decrease in plasma triglyceride level at 100 mg/kg, po relative to control; format: functional; design: scale not given: the % may be the effect or the level left; method in brief: as §1
Rattus norvegicus [12] = test: Toxicity in HFD-induced hyperlipidemic Charles Foster rat assessed as mortality at 100 mg/kg/day, po administered for 4 weeks; format: organism-based; design: route oral; details: in vivo, 672 h; method in brief: as §4
Rattus norvegicus [13] = test: Antiobesity activity in HFD-induced hyperlipidemic Charles Foster rat assessed as decrease in perirenal fat-pad at 100 mg/kg, po administered for 4 weeks; format: functional, organism-based; design: dose 100 mg/kg
Method in brief: (§5)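 Adult male Charles Foster rats given high-fat or normal diet 4 weeks, then diet plus vehicle or daily dosing 4 more weeks, sacrificed at week 8. Body weight gain, food intake, food efficiency ratio (weight gain/food intake over the period), and mesenteric, gonadal, inguinal and perirenal fat-pad weights recorded; mean ± SD, n = 6.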

Rattus norvegicus [14] = test: Antihyperlipidemic activity in Triton WR-1339-induced hyperlipidemic rat assessed as increase in LCAT enzyme level at 50 mg/kg, po; format: functional; method in brief: as §3
Rattus norvegicus [15] = test: Antihyperlipidemic activity in Triton WR-1339-induced hyperlipidemic rat assessed as decrease in plasma triglyceride level at 150 mg/kg, po; format: functional; method in brief: as §3
Rattus norvegicus [16] = test: Antihyperlipidemic activity in HFD-induced hyperlipidemic Charles Foster rat assessed as decrease in plasma LDL-phospholipid level at 100 mg/kg, po administered for 4 weeks relative to control; format: functional; design: scale not given: the % may be the effect or the level left; method in brief: as §2
Rattus norvegicus [17] = test: Antihyperlipidemic activity in Triton WR-1339-induced hyperlipidemic rat assessed as decrease in plasma phospholipid level at 150 mg/kg, po; format: functional; method in brief: as §3
Rattus norvegicus [18] = test: Antiobesity activity in HFD-induced hyperlipidemic Charles Foster rat assessed as decrease in inguinal fat-pad at 100 mg/kg, po administered for 4 weeks; format: functional, organism-based; design: dose 100 mg/kg; method in brief: as §5
Rattus norvegicus [19] = test: Antiobesity activity in HFD-induced hyperlipidemic Charles Foster rat assessed as decrease in food efficacy ratio at 100 mg/kg, po administered for 4 weeks; format: functional, organism-based; design: dose 100 mg/kg; method in brief: as §5
Rattus norvegicus [20] = test: Antihyperlipidemic activity in po dosed Triton WR-1339-induced hyperlipidemic rat assessed as decrease in plasma phospholipid level; format: functional, organism-based; method in brief: as §1
Rattus norvegicus [21] = test: Antihyperlipidemic activity in HFD-induced hyperlipidemic Charles Foster rat assessed as decrease in plasma LDL-total cholesterol level at 100 mg/kg, po administered for 4 weeks relative to control; format: functional; design: scale not given: the % may be the effect or the level left; method in brief: as §2
Rattus norvegicus [22] = test: Antihyperlipidemic activity in HFD-induced hyperlipidemic Charles Foster rat assessed as reactivation of LPL activity at 100 mg/kg, po administered for 4 weeks relative to control; format: functional
Method in brief: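 Male Charles Foster rats fed high-fat diet 4 weeks, then diet plus daily dosing 4 weeks. Liver homogenized (10% w/v) in cold 100 mM phosphate buffer pH 7.2; total lipolytic LPL activity read as nmol free fatty acid formed/h/mg protein; pooled data from 6 rats/group, mean ± SD.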

Rattus norvegicus [23] = test: Antihyperlipidemic activity in Triton WR-1339-induced hyperlipidemic rat assessed as decrease in plasma phospholipid level at 50 mg/kg, po; format: functional; method in brief: as §3
Rattus norvegicus [24] = test: Antihyperlipidemic activity in HFD-induced hyperlipidemic Charles Foster rat assessed as decrease in plasma LDL-triglyceride level at 100 mg/kg, po administered for 4 weeks relative to control; format: functional; design: scale not given: the % may be the effect or the level left; method in brief: as §2
Rattus norvegicus [25] = test: Antihyperlipidemic activity in HFD-induced hyperlipidemic Charles Foster rat assessed as decrease in plasma VLDL-total cholesterol level at 100 mg/kg, po administered for 4 weeks relative to control; format: functional; design: scale not given: the % may be the effect or the level left; method in brief: as §2
Rattus norvegicus [26] = test: Antihyperlipidemic activity in HFD-induced hyperlipidemic Charles Foster rat assessed as increase in plasma HDL-phospholipid level at 100 mg/kg, po administered for 4 weeks relative to control; format: functional; method in brief: as §2
Rattus norvegicus [27] = test: Antihyperlipidemic activity in HFD-induced hyperlipidemic Charles Foster rat assessed as increase in plasma HDL-total cholesterol level at 100 mg/kg, po administered for 4 weeks relative to control; format: functional; method in brief: as §2

CCOC(=O)C(C)Oc1ccc(C(c2cn(CC)c3ccccc23)c2cn(CC)c3ccccc23)cc1 (configuration not stated)
Activity (Rattus norvegicus [1]): 23% | Activity (Rattus norvegicus [2]): 16% | percent increase (Rattus norvegicus [3]): 15% | Activity (Rattus norvegicus [4]): 33 mg/dL | Activity (Rattus norvegicus [5]): Non-toxic | percent increase (Rattus norvegicus [6]): 11% | Activity (Rattus norvegicus [7]): Non-toxic | Activity (Rattus norvegicus [8]): 26% | Activity (Rattus norvegicus [9]): 24% | Activity (Rattus norvegicus [10]): Non-toxic | Activity (Rattus norvegicus [11]): 25% | Activity (Rattus norvegicus [12]): Non-toxic | Activity (Rattus norvegicus [13]): Active | Activity (Rattus norvegicus [14]): 8 nmol/h/mL | Activity (Rattus norvegicus [15]): 26 mg/dL | Activity (Rattus norvegicus [16]): 25% | Activity (Rattus norvegicus [17]): 29 mg/dL | Activity (Rattus norvegicus [18]): Active | Activity (Rattus norvegicus [19]): Active | Activity (Rattus norvegicus [20]): Dose-dependent effect | Activity (Rattus norvegicus [21]): 24% | Activity (Rattus norvegicus [22]): 20% | Activity (Rattus norvegicus [23]): 15 mg/dL | Activity (Rattus norvegicus [24]): 21% | Activity (Rattus norvegicus [25]): 21% | Activity (Rattus norvegicus [26]): 13% | Activity (Rattus norvegicus [27]): 14%

CCOC(=O)CCCOc1ccc(C(c2cn(C)c3ccccc23)c2cn(C)c3ccccc23)cc1
Activity (Rattus norvegicus [1]): 14% | Activity (Rattus norvegicus [2]): 14% | percent increase (Rattus norvegicus [3]): 20% | Activity (Rattus norvegicus [4]): 35 mg/dL | percent increase (Rattus norvegicus [6]): 10% | Activity (Rattus norvegicus [7]): Non-toxic | Activity (Rattus norvegicus [8]): 33% | Activity (Rattus norvegicus [9]): 18% | Activity (Rattus norvegicus [11]): 27% | Activity (Rattus norvegicus [12]): Non-toxic | Activity (Rattus norvegicus [13]): Active | Activity (Rattus norvegicus [14]): 11 nmol/h/mL | Activity (Rattus norvegicus [15]): 27 mg/dL | Activity (Rattus norvegicus [16]): 20% | Activity (Rattus norvegicus [17]): 29 mg/dL | Activity (Rattus norvegicus [18]): Active | Activity (Rattus norvegicus [19]): Active | Activity (Rattus norvegicus [20]): Dose-dependent effect | Activity (Rattus norvegicus [21]): 22% | Activity (Rattus norvegicus [22]): 14% | Activity (Rattus norvegicus [23]): 16 mg/dL | Activity (Rattus norvegicus [24]): 25% | Activity (Rattus norvegicus [25]): 15% | Activity (Rattus norvegicus [26]): 8% | Activity (Rattus norvegicus [27]): 12%
